Screens: PubChem BioAssay, Sanford-Burnham Center for Chemical Genomics
Most compounds without a hit are left out; they make up all but 0.79% or so of the library.
bIAP inh: intestinal alkaline phosphatase (bovine) inhibition. purified bovine IAP, CDP-star luminescence, 30 min. inhibition, % at 20 µM. 190,000 tested, under 10 active. AID 1019;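 active = over 50% inhibition of intestinal alkaline phosphatase at 20 µM in the single-dose screen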
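System: purified bovine intestinal alkaline phosphatase (IAP) enzyme; Input: IAP diluted 1/65,000,000 in the well; Measured by: CDP-star luminescence signal; Compound dosing: 20 µM single dose; Incubation: 30 min reaction at room temperature.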
hIAP block: human IAP inhibition | purified IAP, CDP-Star luminescence, 30 min | inhibition, % at 10 µM | 330,000 tested, 0.12% active;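 active = inhibition reaching a set limit with compound at 10 µM in the primary screen, cut at about 35% in these data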;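 note: plate controls were DMSO wells with enzyme for no effect and no-enzyme buffer wells for full effect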
Target sequence (P09923 whole entry, looked up): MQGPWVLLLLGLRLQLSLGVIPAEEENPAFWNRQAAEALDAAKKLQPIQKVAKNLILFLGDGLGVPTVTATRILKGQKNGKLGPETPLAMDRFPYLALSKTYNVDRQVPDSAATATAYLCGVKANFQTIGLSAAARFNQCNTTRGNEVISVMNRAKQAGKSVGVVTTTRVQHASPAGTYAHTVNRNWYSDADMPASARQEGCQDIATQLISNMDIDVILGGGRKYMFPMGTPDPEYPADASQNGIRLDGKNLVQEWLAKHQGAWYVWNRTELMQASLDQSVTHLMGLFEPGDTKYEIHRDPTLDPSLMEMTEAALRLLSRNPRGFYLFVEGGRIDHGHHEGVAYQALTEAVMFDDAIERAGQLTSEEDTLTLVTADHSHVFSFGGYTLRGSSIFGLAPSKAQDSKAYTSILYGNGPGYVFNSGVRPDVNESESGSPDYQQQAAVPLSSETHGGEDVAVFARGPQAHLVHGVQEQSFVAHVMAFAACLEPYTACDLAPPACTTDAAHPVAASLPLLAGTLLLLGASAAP
mIAP act: mouse IAP activation | muIAP, CDP-Star luminescence, 30 min; active compounds read high; 1 = vehicle-only enzyme signal, 0 = enzyme-free wells | activation factor at 10 µM | 330,000 tested, 0.24% active;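 active = activation factor of at least 2 at 20 µM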
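also added = chemiluminescent substrate CDP-Star | test system = mouse IAP enzyme | signal = chemiluminescence readout | compound = DMSO-dissolved test compounds | incubation = 30 min at room temperature | benchmarks = DMSO wells, no-enzyme wells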
mIAP block: mouse IAP inhibition; purified mouse IAP, CDP-Star luminescence, 30 min; inhibition, % at 10 µM; 330,000 tested, 0.2% active;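 active = inhibition of at least 40% at 10 µM in the primary screen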;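 note: plate controls were DMSO with enzyme for no effect and no enzyme wells for full effect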
bIAP activator: increases bovine intestinal alkaline phosphatase activity | purified bovine IAP, CDP-star luminescence, 30 min; active compounds read high; fold of DMSO-control signal, blank-subtracted | activation factor at 20 µM | 200,000 tested, 0.17% active | AID 1016;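 active = activation factor of 2 or more at 20 µM, a signal rise over negative controls twice the positive control's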
hIAP act: human IAP activation. activation factor at 10 µM. purified human IAP, CDP-Star luminescence, 30 min; active compounds read high; 1 = vehicle-only enzyme, 0 = enzyme-free background. P09923. 330,000 tested, 0.16% active;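 active = activation factor of the enzyme at least 2-fold when tested at 20 µM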
hIAP act conf: human IAP activation confirmation. shares compounds with hIAP act. purified IAP, CDP-Star luminescence, 30 min; active compounds read low. activation (%Activity, negative = activation), % at 8.3 µM. 880 tested, 10% active;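 active = at least twofold enzyme activation in any of six single-dose repeats, which the averaged readout prints as negative percent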
* marks the source's active call; other numbers are inactive results; . = no result given.

SMILES	bIAP inh	hIAP block	mIAP act	mIAP block	bIAP activator	hIAP act	hIAP act conf
O=[N+]([O-])c1ccc(Nc2ccccc2)c2nonc12	.	38.5*	0.795	20.5	.	0.615	-18.0
CCOc1ccccc1NC(=O)NCCc1c[nH]c2ccccc12	.	-19.6	1.21	-20.6	.	1.2	.
COc1ccc(C[C@H]2CN3C(=NC[C@@H]3Cc3ccccc3)N2CCNC(=O)CCC2CCCCC2)cc1	-105.1	8.9	0.987	1.3	2.1*	0.911	.
CCCOc1ccc(CNC(=S)NCc2ccc(OC(C)C)cc2)cc1	-1.7	-22.1	4.15*	-315.0	1	1.22	.
CC(C)(C)OC(=O)N1CCN(C(=O)c2[nH]cnc2C(=O)Nc2nccs2)CC1	.	-121.8	0.989	1.1	.	2.22*	-27.6
CC1CCN(CCc2nc3cc(NC(=O)NC4CCCCC4)ccc3n2C)CC1	-145.8	-3.0	1.34	-34.3	2.5*	1.03	.
CC(C)(C)c1ccc(C(=O)N2CCC(NC(=O)c3ccccc3)CC2)cc1	.	0.1	0.969	3.1	.	0.999	.
Cn1c(CCN2CCCCC2)nc2cc(NC(=O)NC3CCCCC3)ccc21	-76.9	-10.3	1.12	-11.6	1.8	1.1	.
CSc1ccccc1NC(=S)NCc1ccc(Cl)cc1	.	40.0*	1.14	-13.6	.	0.6	-32.2
O=C(NC1CCCCC1)C(c1ccncc1)N(C(=O)c1csnn1)c1ccccc1F (configuration not stated)	.	5.7	0.928	7.2	.	0.943	.
O=C(NCCc1c[nH]c2ccccc12)C(=O)NCC1OCCN1S(=O)(=O)c1cc(F)ccc1F (configuration not stated)	.	-15.7	1.03	-2.6	.	1.16	.
Cc1nnc(N2CCc3ccccc3C2)[nH]c1=O	5.8	36.2*	0.949	5.1	0.9	0.638	-42.7
Clc1ccc(N2N=C(c3cccs3)CC2c2ccco2)cc1 (configuration not stated)	-28.0	5.7	1.9	-89.8	1.3	0.943	.
COc1ccc(OC)c(NC(=O)c2cc(-c3cc(C)ccc3O)n[nH]2)c1	.	-107.9	1.02	-1.6	.	2.08*	-41.7*
N#C/C(=C\c1ccc(N2CCCCC2)c([N+](=O)[O-])c1)c1nn(-c2ccccc2)c(N)c1C#N	11.5	19.0	0.839	16.1	0.9	0.81	.
CCn1nc(NS(=O)(=O)c2ccccc2)c2cc3ccc(C)cc3nc21	.	38.6*	0.966	3.4	.	0.614	-0.9
CC(NC(=S)NC1CCCCC1)c1ccccc1 (configuration not stated)	.	3.9	1.17	-16.8	.	0.961	.
C=CCn1c(COc2ccccc2)nnc1SC(C)C(=O)N/N=C/c1cc(Cl)ccc1O (configuration not stated)	-11.1	-6.9	0.894	10.6	1.1	1.07	.
c1ccc(COc2ccc(CNn3cnnc3)cc2)cc1	3.9	54.4*	0.984	1.6	1	0.456	-4.7
CN(C(=O)CSc1ncccc1C(=O)O)c1ccccc1	11.1	36.0*	1.01	-1.3	0.9	0.64	4.2
O=C(NNC(=O)c1nn(-c2ccc(F)cc2)ccc1=O)Nc1cccc(Cl)c1	.	39.9*	0.837	16.3	.	0.601	-28.0
CCn1c(C(O)c2cc(OC)c(OC)c(OC)c2)nc2ccccc21 (configuration not stated)	.	-11.0	1.06	-5.9	.	1.11	.
CCCNC(=S)NNC(=O)c1cc(C2CC2)nc2ccccc12	.	-117.3	0.954	4.6	.	2.17*	-0.1
O=C(CCc1ccccc1Cl)Nc1cccc(S(=O)(=O)N2CCCC2)c1	.	-19.3	1.17	-17.3	.	1.19	.
O=S(=O)(/N=C(/Nc1ccccn1)c1ccccc1)c1ccc(F)cc1	.	-15.0	1.03	-2.7	.	1.15	.
FC(F)Sc1ccc(NC(=S)NC2CCCCC2)cc1	26.4	-10.9	2.23*	-122.8	0.7	1.11	.
COc1cc(CN2CCC(n3nccc3NC(=O)CCCc3ccccc3)CC2)ccc1F	.	-100.9	1.72	-71.6	.	2.01*	40.7
